This is an account of results in ChEMBL document CHEMBL5321236, “Fluoro-labelled sp2-iminoglycolipids with immunomodulatory properties” (Eur J Med Chem, 2023).

In series [1] the test system is HBL-100. The series is described as follows: Growth inhibition of human HBL-100 cells measured after 48 hrs by SRB colorimetric assay. It is filed as functional. Put shortly: (§1)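 NCI-based protocol with sulforhodamine B read-out. Seeded 2500 (A549, HBL-100, HeLa, SW1573), 5000 (T-47D, WiDr, SW1573/P-gp) or 7000 (BJ-hTERT) cells/well. Exposed 48 h to serial decimal dilutions, 0.001–100 μM, from 40 mM DMSO stock. GI50 by NCI formulas; mean of three or more experiments ± SD.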

Series [2] concerns SW1573. The experiment in a line: Growth inhibition of human SW1573 cells measured after 48 hrs by SRB colorimetric assay. It is filed as functional. Put shortly:
as §1
For orientation: Sulforhodamine B stains cellular protein and so reports cell mass.

Series [3] deals with HeLa. The series is described as follows: Growth inhibition of human HeLa cells measured after 48 hrs by SRB colorimetric assay. The format is functional. Put shortly: as §1
The subject of series [4] is WiDr. The series is described as follows: Growth inhibition of human WiDr cells measured after 48 hrs by SRB colorimetric assay. It is filed as functional. Put shortly: as §1
Series [5] has as its system A549. The series is described as follows: Growth inhibition of human A549 cells measured after 48 hrs by SRB colorimetric assay. The format is functional. In short, it runs like this: as §1
Series [6] relates to T47D. The experiment in a line: Growth inhibition of human T47D cells measured after 48 hrs by SRB colorimetric assay. It is filed as functional. In short, it runs like this: as §1
The test system of series [7] is BV-2. The series is described as follows: Protection against LPS induced inflammation in mouse BV-2 cells assessed as decrease in Tnf-alpha mRNA expression at 10 uM incubated for 24 hrs with LPS stimulation by qRT-PCR analysis. A general note: In qPCR the cycle at which signal appears reflects the starting amount.
Series [8] relates to BV-2. The experiment in a line: Protection against LPS induced inflammation in mouse BV-2 cells assessed as decrease in IL1-beta mRNA expression at 10 uM incubated for 24 hrs with LPS stimulation by qRT-PCR analysis.
Series [9] deals with BV-2. The experiment in a line: Cytotoxicity against mouse BV-2 cells at 10 uM measured after 24 hr by crystal violet staining based analysis. The format is toxicity, cell-based. The settings on record: bv-2, 24 h. In short, it runs like this: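 Bv.2 cells grown to 70% confluence, exposed 24 h in serum-free medium to 0.1, 1.0, 10 and 25 μM. Fixed with 1% glutaraldehyde, stained with 0.1% crystal violet, dye released in 10% acetic acid, absorbance 590 nm. Mean ± SEM, n ≥ 3 independent experiments.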

Series [10] relates to SW1573. The series is described as follows: Growth inhibition of human SW1573 cells overexpressing P-glycoprotein measured after 48 hrs in absence of verapamil by SRB colorimetric assay. The format is functional. Put shortly:
(§2)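 NCI-based protocol with sulforhodamine B read-out. Cells grown in RPMI 1640 with 5% FBS and 1 mM glutamine at 37 °C, 5% CO₂. Seeded 2500 (A549, HBL-100, HeLa, SW1573), 5000 (T-47D, WiDr, SW1573/P-gp) or 7000 (BJ-hTERT) cells/well. Exposed 48 h to serial decimal dilutions, 0.001–100 μM, from 40 mM DMSO stock. GI50 by NCI formulas; mean of three or more experiments ± SD.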

A short description of series [11]: Resistance factor, ratio of GI50 for growth inhibition of human SW1573 cells overexpressing P-glycoprotein measured after 48 hrs in absence of verapamil to GI50 for growth inhibition of human SW1573 cells measured after 48 hrs in absence of verapamil. It is filed as functional. Put shortly:
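Resistance factor: GI50 in P-gp-overexpressing SW1573 divided by GI50 in parental SW1573, each from 48 h SRB growth-inhibition assay without verapamil. Values are means of three or more independent experiments.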

Series [12] is described as follows: Resistance factor, ratio of GI50 for growth inhibition of human SW1573 cells overexpressing P-glycoprotein measured after 48 hrs in presence of verapamil to GI50 for growth inhibition of human SW1573 cells measured after 48 hrs in presence of verapamil. The format is functional. Put shortly:
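SW1573 parental and P-gp-overexpressing cells given 48 h exposure to serial dilutions (0.001–100 μM) in medium containing verapamil at a final 10 μM as P-gp transport inhibitor. SRB read-out, GI50 by NCI formulas. Resistance factor taken as GI50 in SW1573/P-gp divided by GI50 in SW1573.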

Series [13] concerns SW1573. The experiment in a line: Growth inhibition of human SW1573 cells measured after 48 hrs in presence of verapamil by SRB colorimetric assay. The format is functional. In short, it runs like this: as §2
The subject of series [14] is SW1573. The series is described as follows: Growth inhibition of human SW1573 cells measured after 48 hrs in absence of verapamil by SRB colorimetric assay. The format is functional. Put shortly:
as §2

Series [15] has as its system SW1573. The series is described as follows: Growth inhibition of human SW1573 cells overexpressing P-glycoprotein measured after 48 hrs in presence of verapamil by SRB colorimetric assay. It is filed as functional. In short, it runs like this:
as §2

Series [16] addresses Mitogen-activated protein kinase 14 (Mus musculus) (UniProt P47811). The series is described as follows: Inhibition of LPS-stimulated p38 alpha phosphorylation in mouse BV-2 cells at 10 uM measured after 60 to 90 mins by Western blot analysis. The settings on record: time 60-90 min. It is filed as cell-based. Put shortly: (§3)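 Bv.2 cells exposed with or without LPS for 15–90 min. Protein extracts run on SDS-PAGE, blotted to PVDF, probed with anti-phospho-p38α MAPK and anti-total p38α MAPK (1:1000), ECL detection. Quantified by densitometry, mean ± SEM, n = 3.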
A general note: In western blotting, separated proteins are transferred to a membrane and probed.

Series [17] shares this target. The series is described as follows: Inhibition of LPS-stimulated p38 alpha phosphorylation in mouse BV-2 cells at 10 uM measured after 30 mins by Western blot analysis. The format is cell-based. In short, it runs like this:
as §3

For series [18], the system named is BV-2. The experiment in a line: Antiinflammatory activity in mouse BV-2 cells assessed as restoration of […] expression level at 10 uM incubated for 24 hrs with LPS stimulation by qRT-PCR analysis. The format is functional, cell-based. In short, it runs like this: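 Bv.2 microglia stimulated with LPS 200 ng/mL with or without compound at 10 μM for 24 h. Arg1 mRNA measured by qRT-PCR, Actinb as housekeeping gene, 2^-ΔΔCT method, fold change relative to basal. n ≥ 4 independent experiments in triplicate.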

Active and inactive are the calls of the source. The rule behind the calls is not given here.

By GI50 is commonly meant the concentration at which growth is held to half of that of the control.

Sequence of Mitogen-activated protein kinase 14 (Mus musculus) (P47811 whole entry): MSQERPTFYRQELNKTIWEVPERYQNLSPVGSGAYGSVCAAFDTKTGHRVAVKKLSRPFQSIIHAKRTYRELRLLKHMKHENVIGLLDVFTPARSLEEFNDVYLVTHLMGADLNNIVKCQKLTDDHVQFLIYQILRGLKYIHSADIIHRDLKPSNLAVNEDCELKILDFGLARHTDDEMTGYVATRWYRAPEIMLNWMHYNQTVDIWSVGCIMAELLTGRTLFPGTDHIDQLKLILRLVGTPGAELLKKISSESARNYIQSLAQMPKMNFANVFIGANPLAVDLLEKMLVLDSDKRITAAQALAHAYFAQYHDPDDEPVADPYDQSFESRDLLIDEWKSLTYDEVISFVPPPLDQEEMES

As for `CCCCCCCCCCCCS(=O)(=O)[C@@H]1[C@@H](OC)[C@@H](O)[C@H](O)[C@H]2COC(=O)N21`, the GI50 in series [1] was found to be 20 µM; in series [2] it was 21 µM; in series [3] it was 20 µM; in series [4] it was 21 µM; in [5], 15 µM; in series [6], 17 µM.

On to `O=C1OC[C@@H]2[C@@H](O)[C@H](O)[C@@H](F)[C@@H](O)N12`, for which the 50% growth inhibitory concentration (GI50) in series [1], in [2], in series [3], in series [4], in series [5] and in [6] was more than 100 µM in each case. Further, the outcome in [7] and in series [8] was Active. Also, the Activity entry in series [9] is given as “Non-Toxic”.

In the case of `O=C1OC[C@@H]2[C@@H](O)[C@H](OCc3ccccc3)[C@@H](F)[C@@H](O)N12`, the concentration for 50% growth inhibition (GI50) in series [1], in [2], in [3], in series [4], in series [5] and in [6] was more than 100 µM throughout.

For `CCCCCCCCCCCCS[C@@H]1[C@@H](O)[C@@H](O)[C@H](O)[C@H]2COC(=O)N21`, the concentration for 50% growth inhibition (GI50) in series [1] was determined as 26 µM; in series [2], 25 µM; in [3] it was 19 µM; in [4] it was 23 µM; in series [5] it was 18 µM; in series [6], 25 µM.

Take `O=C1OC[C@@H]2[C@@H](O)[C@H](O)[C@H](O)[C@@H](O)N12`: the concentration for 50% growth inhibition (GI50) in series [1], in series [2], in series [3], in [4], in [5] and in series [6] was more than 100 µM each time.

In the case of `O=C1OC[C@@H]2[C@@H](O)[C@H](O)[C@H](F)[C@@H](O)N12`, the GI50 in series [1], in series [2], in series [3], in [4], in [5] and in series [6] was more than 100 µM throughout.

In the case of `CCCCCCCCCCCCS(=O)(=O)[C@@H]1[C@@H](F)[C@@H](OCc2ccccc2)[C@H](O)[C@H]2COC(=O)N21`, the GI50 in [1] is 3.4 µM; in [2], 4.5 µM; in series [3], 3.6 µM; in series [4], 4.3 µM; in series [5] it was 4.2 µM; in series [6] it was 3.8 µM.

As for `CCCCCCCCCCCCS(=O)(=O)[C@@H]1[C@@H](F)[C@@H](O)[C@H](O)[C@H]2COC(=O)N21`, the GI50 was 7.4 µM in [1]; 3.6 µM in [2]; 3.1 µM in [3]; 4.3 µM in series [4]; 2.9 µM in series [5]; 10 µM in [6].

As to `CCCCCCCCCCCCS[C@@H]1[C@H](F)[C@@H](O)[C@H](O)[C@H]2COC(=O)N21`, the GI50 worked out at 22 µM in [1]; 22 µM in series [2]; 19 µM in series [3]; 21 µM in [4]; 17 µM in series [5]; 21 µM in series [6]. Moreover, the result in series [7] and in series [8] was Active. Besides, the Activity entry in series [9] is recorded as “Non-Toxic”.

On to `CCCCCCCCCCCCS[C@@H]1[C@H](O)[C@@H](O)[C@H](O)[C@H]2COC(=O)N21`, for which the GI50 in series [1] was 17 µM; in series [2] it was 18 µM; in [3] it was 17 µM; in series [4], 18 µM; in series [5] it was 16 µM; in series [6], 18 µM.

`O=C1OC[C@@H]2[C@@H](O)[C@H](O)[C@@H](O)[C@@H](O)N12`: the 50% growth inhibitory concentration (GI50) in series [1], in series [2], in [3], in [4], in series [5] and in series [6] was more than 100 µM in each case.

Consider `CCCCCCCCCCCCS[C@@H]1[C@H](F)[C@@H](OCc2ccccc2)[C@H](O)[C@H]2COC(=O)N21`, for which the GI50 was determined as 19 µM in series [1]; 19 µM in [2]; 13 µM in series [3]; 20 µM in series [4]; 18 µM in series [5]; 18 µM in series [6].

On to `CCCCCCCCCCCCS[C@@H]1[C@@H](F)[C@@H](OCc2ccccc2)[C@H](O)[C@H]2COC(=O)N21`, for which the GI50 was determined as 18 µM in series [1]; 18 µM in [2]; 19 µM in series [3]; 18 µM in [4]; 13 µM in [5]; 20 µM in series [6].

Consider `CC(=O)O[C@H]1C(=O)[C@@]2(C)[C@H]([C@H](OC(=O)c3ccccc3)[C@]3(O)C[C@H](OC(=O)[C@H](O)[C@@H](NC(=O)c4ccccc4)c4ccccc4)C(C)=C1C3(C)C)[C@]1(OC(C)=O)CO[C@@H]1C[C@@H]2O` [PACLITAXEL], for which the GI50 in series [10] turned out to be 0.3 µM; in series [13], 0.00046 µM; in series [14], 0.00053 µM; in [15], 0.00031 µM. In addition, the figures for the RatioGI50 in [11] and in series [12] were 564 and 0.7, respectively.

Consider `O=C1OC[C@@H]2[C@@H](O)[C@H](OCc3ccccc3)[C@H](F)[C@@H](O)N12`, for which the GI50 in series [1], in series [2], in series [3], in series [4], in [5] and in [6] was more than 100 µM in each case.

Regarding `O=c1[nH]cc(F)c(=O)[nH]1` [FLUOROURACIL], the concentration for 50% growth inhibition (GI50) in [1] worked out at 5.5 µM; in series [2], 4.3 µM; in series [3] it was 15 µM; in [4], 49 µM; in [5] it was 2.2 µM; in series [6] it was 47 µM.

Turning to `CCCCCCCCCCCCS(=O)(=O)[C@@H]1[C@H](O)[C@@H](OCc2ccccc2)[C@H](O)[C@H]2COC(=O)N21`, the 50% growth inhibitory concentration (GI50) is 15 µM in series [1]; 10 µM in series [2]; 9.2 µM in series [3]; 13 µM in series [4]; 7.1 µM in series [5]; 14 µM in [6]. Besides, the result in series [7] and in series [8] was Active. Besides, the Activity entry in series [9] is “Non-Toxic”.

Consider `CCCCCCCCCCCCS(=O)(=O)[C@@H]1[C@H](F)[C@@H](OCc2ccccc2)[C@H](O)[C@H]2COC(=O)N21`, for which the 50% growth inhibitory concentration (GI50) was determined as 4.2 µM in [1]; 4.2 µM in [2]; 3.3 µM in [3]; 3.6 µM in series [4]; 4.3 µM in [5]; 9.7 µM in series [6]. Also, the result in series [7], in [8] and in [18] was Active. The inhibition entry in [16] and in [17] was “inactive” each time. Moreover, in series [9], the Activity result was “Non-Toxic”.
